Data published in ChEMBL document CHEMBL3593207, “Imidazole clubbed 1,3,4-oxadiazole derivatives as potential antifungal agents” (2015).
Values after ≈ are worked out from the molar mass of the structure shown. Each block holds one compound with its values, some of them ahead of it.

Assays:
Candida albicans [1] = test: Antifungal activity against Candida albicans ATCC 10261 by broth microdilution assay; type: functional
Method in brief: (§1)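 CLSI M27-A3 broth microdilution. Compounds diluted to 1 mg/ml in 1% DMSO. Fluconazole (1 mg/ml) served as positive control, 1% DMSO as vehicle control, with media and culture controls. Triplicate at each concentration, repeated thrice. Inocula came from YPDA stocks subcultured in broth for 48 h at 37 °C.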

Candida tropicalis [2] = test: Antifungal activity against Candida tropicalis ATCC 750 by broth microdilution assay; type: functional; method in brief: as §1
Candida albicans [3] = test: Antifungal activity against clinical isolates of Candida albicans 2323 by broth microdilution assay; type: functional; method in brief: as §1
Candida albicans [4] = test: Antifungal activity against clinical isolates of Candida albicans 2367 by broth microdilution assay; type: functional; method in brief: as §1
Candida albicans [5] = test: Antifungal activity against clinical isolates of Candida albicans 2779 by broth microdilution assay; type: functional; method in brief: as §1
Candida tropicalis [6] = test: Antifungal activity against clinical isolates of Candida tropicalis 2029 by broth microdilution assay; type: functional; method in brief: as §1
Candida tropicalis [7] = test: Antifungal activity against clinical isolates of Candida tropicalis 2356 by broth microdilution assay; type: functional; method in brief: as §1
Candida albicans [8] = test: Cytotoxicity against Candida albicans ATCC 10261 at MIC after 24 hrs by WST1 assay; type: functional
Method in brief: (§2)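 Candida cells were exposed to MIC and sub-MIC levels for 24 h in microplates, then to WST-1/CEC dye for 30 min at 37 °C. Plates were shaken 1 min and the reaction stopped with 1% SDS. Formazan was read at 450 nm. % cytotoxicity = 100 × (cell control − experimental)/cell control. Triplicates, mean ± SD.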

Candida albicans [9] = test: Cytotoxicity against Candida albicans ATCC 10261 at 1/2 MIC after 24 hrs by WST1 assay; type: functional; method in brief: as §2
Candida albicans [10] = test: Cytotoxicity against Candida albicans ATCC 10261 at 1/4 MIC after 24 hrs by WST1 assay; type: functional; method in brief: as §2
Candida albicans [11] = test: Cytotoxicity against clinical isolates of Candida albicans 2779 at 1/4 MIC after 24 hrs by WST1 assay; type: functional; method in brief: as §2
Candida albicans [12] = test: Inhibition of ergosterol biosynthesis in Candida albicans ATCC 10261 assessed as ergosterol content at 1/2 MIC after 16 hrs by spectrophotometer analysis; type: functional; design: scale not given: the % may be the effect or the level left
Method in brief: (§3)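 Cells were pelleted and washed, and wet weight taken. Pellets were saponified in 25% alcoholic KOH at 85 °C for 1 h. Sterols were extracted into n-heptane/water. Ergosterol content is expressed relative to untreated control cells.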

Candida albicans [13] = test: Inhibition of ergosterol biosynthesis in Candida albicans ATCC 10261 assessed as ergosterol content at MIC after 16 hrs by spectrophotometer analysis; type: functional; design: scale not given: the % may be the effect or the level left; method in brief: as §3
Candida tropicalis [14] = test: Inhibition of ergosterol biosynthesis in Candida tropicalis ATCC 750 assessed as ergosterol content at 1/2 MIC after 16 hrs by spectrophotometer analysis; type: functional; design: scale not given: the % may be the effect or the level left; method in brief: as §3
Candida tropicalis [15] = test: Inhibition of ergosterol biosynthesis in Candida tropicalis ATCC 750 assessed as ergosterol content at MIC after 16 hrs by spectrophotometer analysis; type: functional; design: scale not given: the % may be the effect or the level left
Method in brief: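 Cells were harvested, washed, and wet pellet weight recorded. Pellets were saponified in 3 mL 25% alcoholic KOH at 85 °C for 1 h, then sterols extracted into n-heptane. Ergosterol is expressed relative to untreated control cells.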

Candida albicans [16] = test: Inhibition of ergosterol biosynthesis in Candida albicans 2323 assessed as ergosterol content at 1/2 MIC after 16 hrs by spectrophotometer analysis; type: functional; design: scale not given: the % may be the effect or the level left; method in brief: as §3
Candida albicans [17] = test: Inhibition of ergosterol biosynthesis in Candida albicans 2323 assessed as ergosterol content at MIC after 16 hrs by spectrophotometer analysis; type: functional; design: scale not given: the % may be the effect or the level left; method in brief: as §3
Candida albicans [18] = test: Inhibition of ergosterol biosynthesis in Candida albicans 2367 assessed as ergosterol content at 1/2 MIC after 16 hrs by spectrophotometer analysis; type: functional; design: scale not given: the % may be the effect or the level left; method in brief: as §3
Candida albicans [19] = test: Inhibition of ergosterol biosynthesis in Candida albicans 2367 assessed as ergosterol content at MIC after 16 hrs by spectrophotometer analysis; type: functional; design: scale not given: the % may be the effect or the level left; method in brief: as §3
Candida albicans [20] = test: Inhibition of ergosterol biosynthesis in Candida albicans 2779 assessed as ergosterol content at 1/2 MIC after 16 hrs by spectrophotometer analysis; type: functional; design: scale not given: the % may be the effect or the level left; method in brief: as §3
Candida albicans [21] = test: Inhibition of ergosterol biosynthesis in Candida albicans 2779 assessed as ergosterol content at MIC after 16 hrs by spectrophotometer analysis; type: functional; design: scale not given: the % may be the effect or the level left; method in brief: as §3
Candida tropicalis [22] = test: Inhibition of ergosterol biosynthesis in Candida tropicalis 2029 assessed as ergosterol content at 1/2 MIC after 16 hrs by spectrophotometer analysis; type: functional; design: scale not given: the % may be the effect or the level left; method in brief: as §3
Candida tropicalis [23] = test: Inhibition of ergosterol biosynthesis in Candida tropicalis 2029 assessed as ergosterol content at MIC after 16 hrs by spectrophotometer analysis; type: functional; design: scale not given: the % may be the effect or the level left; method in brief: as §3
Candida tropicalis [24] = test: Inhibition of ergosterol biosynthesis in Candida tropicalis 2356 assessed as ergosterol content at 1/2 MIC after 16 hrs by spectrophotometer analysis; type: functional; design: scale not given: the % may be the effect or the level left; method in brief: as §3
Candida tropicalis [25] = test: Inhibition of ergosterol biosynthesis in Candida tropicalis 2356 assessed as ergosterol content at MIC after 16 hrs by spectrophotometer analysis; type: functional; design: scale not given: the % may be the effect or the level left; method in brief: as §3
Candida albicans [26] = test: Antifungal activity against Candida albicans ATCC 10261 at half MIC after 48 hrs by disc diffusion assay; type: functional
Method in brief: (§4)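 Cells (10^3 cells ml−1) grown in YPD were mixed into molten agar (~40 °C) and poured into 100-mm plates. Filter discs (4 mm) were spotted with 10 µl of compound at 1/2 × MIC, MIC or 2 × MIC. Fluconazole and 1% DMSO were the controls. Plates were incubated at 37 °C for 48 h and inhibition zone diameters recorded in mm.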

Candida albicans [27] = test: Antifungal activity against Candida albicans ATCC 10261 at MIC after 48 hrs by disc diffusion assay; type: functional; method in brief: as §4
Candida albicans [28] = test: Antifungal activity against Candida albicans ATCC 10261 at 2 times MIC after 48 hrs by disc diffusion assay; type: functional; method in brief: as §4
Candida tropicalis [29] = test: Antifungal activity against Candida tropicalis ATCC 750 at half MIC after 48 hrs by disc diffusion assay; type: functional; method in brief: as §4
Candida tropicalis [30] = test: Antifungal activity against Candida tropicalis ATCC 750 at MIC after 48 hrs by disc diffusion assay; type: functional; method in brief: as §4
Candida tropicalis [31] = test: Antifungal activity against Candida tropicalis ATCC 750 at 2 times MIC after 48 hrs by disc diffusion assay; type: functional; method in brief: as §4
Candida albicans [32] = test: Antifungal activity against clinical isolates of Candida albicans 2323 at half MIC after 48 hrs by disc diffusion assay; type: functional; method in brief: as §4
Candida albicans [33] = test: Antifungal activity against clinical isolates of Candida albicans 2323 at MIC after 48 hrs by disc diffusion assay; type: functional; method in brief: as §4
Candida albicans [34] = test: Antifungal activity against clinical isolates of Candida albicans 2323 at 2 times MIC after 48 hrs by disc diffusion assay; type: functional; method in brief: as §4
Candida albicans [35] = test: Antifungal activity against clinical isolates of Candida albicans 2367 at half MIC after 48 hrs by disc diffusion assay; type: functional; method in brief: as §4
Candida albicans [36] = test: Antifungal activity against clinical isolates of Candida albicans 2367 at MIC after 48 hrs by disc diffusion assay; type: functional; method in brief: as §4
Candida albicans [37] = test: Antifungal activity against clinical isolates of Candida albicans 2367 at 2 times MIC after 48 hrs by disc diffusion assay; type: functional; method in brief: as §4
Candida albicans [38] = test: Antifungal activity against clinical isolates of Candida albicans 2779 at half MIC after 48 hrs by disc diffusion assay; type: functional; method in brief: as §4
Candida albicans [39] = test: Antifungal activity against clinical isolates of Candida albicans 2779 at MIC after 48 hrs by disc diffusion assay; type: functional; method in brief: as §4
Candida albicans [40] = test: Antifungal activity against clinical isolates of Candida albicans 2779 at 2 times MIC after 48 hrs by disc diffusion assay; type: functional; method in brief: as §4
Candida tropicalis [41] = test: Antifungal activity against clinical isolates of Candida tropicalis 2029 at half MIC after 48 hrs by disc diffusion assay; type: functional; method in brief: as §4
Candida tropicalis [42] = test: Antifungal activity against clinical isolates of Candida tropicalis 2029 at MIC after 48 hrs by disc diffusion assay; type: functional; method in brief: as §4
Candida tropicalis [43] = test: Antifungal activity against clinical isolates of Candida tropicalis 2029 at 2 times MIC after 48 hrs by disc diffusion assay; type: functional; method in brief: as §4
Candida tropicalis [44] = test: Antifungal activity against clinical isolates of Candida tropicalis 2356 at half MIC after 48 hrs by disc diffusion assay; type: functional; method in brief: as §4
Candida tropicalis [45] = test: Antifungal activity against clinical isolates of Candida tropicalis 2356 at MIC after 48 hrs by disc diffusion assay; type: functional; method in brief: as §4
Candida tropicalis [46] = test: Antifungal activity against clinical isolates of Candida tropicalis 2356 at 2 times MIC after 48 hrs by disc diffusion assay; type: functional; method in brief: as §4
Candida tropicalis [47] = test: Cytotoxicity against Candida tropicalis ATCC 750 at MIC after 24 hrs by WST1 assay
Candida tropicalis [48] = test: Cytotoxicity against Candida tropicalis ATCC 750 at 1/2 MIC after 24 hrs by WST1 assay
Candida tropicalis [49] = test: Cytotoxicity against Candida tropicalis ATCC 750 at 1/4 MIC after 24 hrs by WST1 assay

- MIC (Candida albicans [1]): > 1000 µg/mL
- MIC (Candida tropicalis [2]): > 1000 µg/mL
- MIC (Candida albicans [3]): > 1000 µg/mL
- MIC (Candida albicans [4]): > 1000 µg/mL
- MIC (Candida albicans [5]): > 1000 µg/mL
- MIC (Candida tropicalis [6]): > 1000 µg/mL
- MIC (Candida tropicalis [7]): > 1000 µg/mL
Compound: CCc1ccnc(-c2nccn2Cc2nnc(-c3ccccc3)o2)c1

- MIC (Candida albicans [1]): 8 µg/mL (≈ 21.3 µM)
- MIC (Candida tropicalis [2]): 16 µg/mL (≈ 42.5 µM)
- MIC (Candida albicans [3]): 16 µg/mL (≈ 42.5 µM)
- MIC (Candida albicans [4]): 16 µg/mL (≈ 42.5 µM)
- MIC (Candida albicans [5]): 32 µg/mL (≈ 85 µM)
- MIC (Candida tropicalis [6]): 16 µg/mL (≈ 42.5 µM)
- MIC (Candida tropicalis [7]): 64 µg/mL (≈ 170 µM)
Compound: CCc1ccnc(-c2nccn2Cc2nnc(-c3ccc([N+](=O)[O-])cc3)o2)c1
- Activity (Candida albicans [8]): 57.94%
- Activity (Candida albicans [9]): 35.57%
- Activity (Candida albicans [10]): 16.88%
- Activity (Candida albicans [11]): 8.02%
- Activity (Candida albicans [12]): 43%
- Activity (Candida albicans [13]): 99%
- Activity (Candida tropicalis [14]): 57%
- Activity (Candida tropicalis [15]): 100%
- Activity (Candida albicans [16]): 31%
- Activity (Candida albicans [17]): 87%
- Activity (Candida albicans [18]): 47%
- Activity (Candida albicans [19]): 86%
- Activity (Candida albicans [20]): 45%
- Activity (Candida albicans [21]): 89%
- Activity (Candida tropicalis [22]): 52%
- Activity (Candida tropicalis [23]): 89%
- Activity (Candida tropicalis [24]): 59%
- Activity (Candida tropicalis [25]): 91%
- inhibition zone (IZ) (Candida albicans [26]): 3 mm
- inhibition zone (IZ) (Candida albicans [27]): 11 mm
- inhibition zone (IZ) (Candida albicans [28]): 15 mm
- inhibition zone (IZ) (Candida tropicalis [29]): 1 mm
- inhibition zone (IZ) (Candida tropicalis [30]): 9 mm
- inhibition zone (IZ) (Candida tropicalis [31]): 14 mm
- inhibition zone (IZ) (Candida albicans [32]): 0 mm
- inhibition zone (IZ) (Candida albicans [33]): 5 mm
- inhibition zone (IZ) (Candida albicans [34]): 9 mm
- inhibition zone (IZ) (Candida albicans [35]): 1 mm
- inhibition zone (IZ) (Candida albicans [36]): 5 mm
- inhibition zone (IZ) (Candida albicans [37]): 8 mm
- inhibition zone (IZ) (Candida albicans [38]): 2 mm
- inhibition zone (IZ) (Candida albicans [39]): 8 mm
- inhibition zone (IZ) (Candida albicans [40]): 11 mm
- inhibition zone (IZ) (Candida tropicalis [41]): 3 mm
- inhibition zone (IZ) (Candida tropicalis [42]): 8 mm
- inhibition zone (IZ) (Candida tropicalis [43]): 12 mm
- inhibition zone (IZ) (Candida tropicalis [44]): 1 mm
- inhibition zone (IZ) (Candida tropicalis [45]): 4 mm
- inhibition zone (IZ) (Candida tropicalis [46]): 9 mm
- Activity (Candida tropicalis [47]): 57.94%
- Activity (Candida tropicalis [48]): 35.57%
- Activity (Candida tropicalis [49]): 15.6%
